# Test results from PMC12118959 (Toxicological Sciences, 2025).
# Counter-ions that a name gives are not always drawn.
# Legend:
# 2D hiPSC-CMs [1] = test: Motion-field imaging contractility; assay type: cell-based, human; details: for MEC (minimum effective concentration), maximum contraction speed: serum-containing medium, concentration for 1.08-fold increase or 0.92-fold decrease
# In short: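 Thawed iCell hiPSC-CMs were re-plated on day 7 onto a ~3 mm fibronectin spot and cultured 5–9 days at 37°C, 5% CO2, with serum-containing medium overnight before recording. Phase-contrast video at 4x, 150 frames/s, analysed by block-matching. After sham baseline, cumulative additions from 1,000-fold DMSO stocks (final DMSO 0.1–0.4% v/v), 15 min each, 10-s videos; 4–5 wells. MEC by four-parameter log fit, 1.08/0.92-fold cutoffs.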
# 3D ECTs [2] = test: Contractility; assay type: cell-based, human; details: for MEC (minimum effective concentration), active force: serum-free, paced at 1 Hz, 15 min per concentration
# In short: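 Tissues were built from iCell cardiomyocytes plus human ventricular cardiac fibroblasts in hydrogel on Biowire II wires. After 30 min chamber equilibration, a 30-s baseline video was recorded, then a second one 10 min after a medium-pipetting step. Test compound in DMSO was added cumulatively at 3 or 4 rising concentrations (final DMSO 0.001–0.1%), 15 min each, with a 30-s video per concentration. n=6–9 tissues, one compound per tissue.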
# NaV1.5 = details: read-out: NaV1.5 IC50; ref Wang et al. 2010; cited from earlier work
# CaV1.2 = details: read-out: CaV1.2 IC50; ref Ando et al. 2017; cited from earlier work
# hERG = details: read-out: hERG IC50; ref Sube and Ertel 2017; cited from earlier work
# 2D hiPSC-CMs [3] = details: ref Okai et al. 2020; cited from earlier work
# 3D ECTs [4] = details: read-out: EC50, positive inotropic effect; same 3D ECT model; ref Feric et al. 2019; cited from earlier work
# aligned hiPSC-CMs = details: ref Satsuka et al. 2024; cited from earlier work
SMILES,"MEC (minimum effective concentration), maximum contraction speed (2D hiPSC-CMs [1]) [µM]",Concentration up to which no effect on active force was observed (3D ECTs [2]) [µM],"MEC (minimum effective concentration), active force (3D ECTs [2]) [µM]",also measured
"CC(=O)Oc1ccccc1C(=O)O [Aspirin, acetylsalicylic acid]",>300,300,>300,–
"COc1ccc(Cl)cc1C(=O)NCCc1ccc(S(=O)(=O)NC(=O)NC2CCCCC2)cc1 [Glibenclamide, glyburide]",>100,–,>100,–
"CC(C)NCC(O)COc1cccc2ccccc12 (racemic) [Propranolol, (±)-propranolol hydrochloride]",–,–,3.0,"IC50 (NaV1.5): 3 µM; MEC (minimum effective concentration), active force (3D ECTs [2]; listed as propranolol): ~3 µM"
"CN/C(=N/CCSCc1nc[nH]c1C)NC#N [Cimetidine, cimetidine]",>100,100,>100,–
"CN(C)C/C=C(/c1ccc(Br)cc1)c1cccnc1 [Zimelidine, zimelidine]",>0.10,3.0,–,–
"CC[C@H](C)C(=O)O[C@H]1C[C@H](O)C=C2C=C[C@H](C)[C@H](CC[C@@H](O)C[C@@H](O)CC(=O)O)[C@H]21 [Pravastatin, pravastatin]",>100,100,>100,–
"Nc1cc(-c2ccncc2)c[nH]c1=O [Amrinone, amrinone]",>100,–,–,–
"CC(C)NCC(O)c1ccc(O)c(O)c1 (stereo not shown) [Isoproterenol, isoproterenol]",–,–,<0.00010,"MEC, positive inotropic effect (maximum contraction speed) (2D hiPSC-CMs [1]): 0.35 nM; MEC, positive inotropic effect (active force) (3D ECTs [2]): below 0.1 nM"
"CCOc1ccccc1OCCN[C@H](C)Cc1ccc(OC)c(S(N)(=O)=O)c1 [Tamsulosin, tamsulosin]",>3.0,1.0,3.0,–
"COc1ccc(-c2nc3ccc(C4=NNC(=O)CC4C)cc3[nH]2)cc1 (stereo not shown) [Pimobendan, pimobendan]",>60,–,–,–
"O=C(CCCN1CCC(O)(c2ccc(Cl)cc2)CC1)c1ccc(F)cc1 [Haloperidol, haloperidol]",>0.10,–,0.30,Concentration at which irregular beating was induced (2D hiPSC-CMs [1]): above 0.10 µM; IC50 (CaV1.2): 1.3 µM
"Cc1ccc(N(CC2=NCCN2)c2cccc(O)c2)cc1 [Phentolamine, phentolamine hydrochloride]",>0.30,3.0,–,IC50 (hERG): 0.85 µM
"C[C@H](CS)C(=O)N1CCC[C@H]1C(=O)O [Captopril, captopril]",>100,100,>100,–
CC(CCc1ccc(O)cc1)NCCc1ccc(O)c(O)c1 (stereo not shown) [dobutamine],–,–,–,Inotropic effect in 2D hiPSC-CMs (previous study) (2D hiPSC-CMs [3]): positive inotropic effect
Cc1[nH]c(=O)c(C#N)cc1-c1ccncc1 [milrinone],–,–,–,EC50 (3D ECTs [4]): 0.0016 µM; Inotropic effect in aligned hiPSC-CMs (aligned hiPSC-CMs): remained undetectable
